From ChEMBL document CHEMBL1795216, “Synthesis and biological evaluations of novel apocynin analogues” (Eur J Med Chem, 2011)
Calls of active or inactive are those of the source. No cut-off for these calls is given here.

Tests used:
Format in all cases: functional, cell-based
[1] = tested on: RAW264.7; experiment: Inhibition of LPS-induced P67phox protein expression in mouse RAW264.7 cells up to 10 uM pretreated for 1 hr before LPS challenge by Western blot analysis
How it was run: (§1)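 RAW 264.7 cells pretreated 1 h with compound at […], then stimulated with LPS […] for 24 h. Cytoplasmic extracts run on 12% SDS gel and transferred to PVDF. Membranes blocked in 5% nonfat milk/TBS, probed overnight at 4 °C with mouse anti-p67phox and β-actin (1:2000). HRP anti-mouse secondary 1 h at room temperature, ECL detection.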

[2] = tested on: RAW264.7; experiment: Antioxidant activity in lipopolysaccharide-stimulated mouse RAW264.7 cells assessed as decrease in ROS level at 0.1 to 10 uM using DCFH-DA by fluorescence assay
How it was run: (§2)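 RAW 264.7 cells (DMEM, 10% FBS, penicillin-streptomycin) seeded for 24 h, then treated with compounds at […] with or without LPS […]. Loaded with […] DCFH-DA for 20 min at 37 °C in 5% CO2, washed three times with PBS. Fluorescence read at ex488/em525 by laser scanning microscopy and quantified on a microplate reader.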

[3] = tested on: RAW264.7; experiment: Protection against LPS-induced cytotoxicity in mouse RAW264.7 cells assessed as cell viability at 0.1 to 100 uM pretreated for 1 hr before LPS challenge measured after 24 hrs by MTT assay
How it was run: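 RAW 264.7 cells seeded at 10⁴/well in 96-well plates and grown 24 h at 37 °C, 5% CO2. Pretreated with compounds at […] for 1 h, washed, then exposed to LPS for 24 h. MTT 0.5 mg/ml added for 4 h, formazan dissolved in DMSO, absorbance read at 570 nm.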

[4] = tested on: RAW264.7; experiment: Inhibition of LPS-induced P67phox protein expression in mouse RAW264.7 cells compound pretreated for 1 hr before LPS challenge by Western blot analysis; how it was run: as §1
[5] = tested on: RAW264.7; experiment: Antioxidant activity in lipopolysaccharide-stimulated mouse RAW264.7 cells assessed as decrease in ROS level using DCFH-DA by fluorescence assay; how it was run: as §2

COc1cc(C(C)=O)cc(/C=[N+](\[O-])C(C)(C)C)c1O
inhibition [1]: inactive
Activity [2]: inactive

COc1cc(C(C)=O)cc(NC(=O)CCCC[C@@H]2CCSS2)c1O
Activity [3]: Active
inhibition [4]: Dose-dependent effect
Activity [5]: Dose-dependent effect

COc1cc(C(C)=O)cc(CNc2cc(C(C)=O)cc(OC)c2O)c1O
Activity [3]: Active
inhibition [4]: Dose-dependent effect
Activity [5]: Dose-dependent effect

COc1cc(C(C)=O)ccc1O
inhibition [1]: inactive
Activity [3]: inactive
Activity [2]: inactive
